The values below come from ChEMBL document CHEMBL1157729, “Structure-activity relationship and mechanism of action studies of manzamine analogues for the control of neuroinflammation and cerebral infections” (J Med Chem, 2010).

A value given as a limit tells only on which side of the number the result lay.

Data set [1] has as its system Plasmodium berghei. The data set is described as follows: Antiplasmodial activity against Plasmodium berghei NK65 infected in Swiss Webster mice (Mus musculus) at 1.1 mg/kg, po. It counts as functional. The method in brief: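 Male Swiss Webster mice (18-20 g), at least 5 per group, inoculated i.p. with 2×10^7 P. berghei NK-65 parasitized red cells from a donor mouse. Oral dosing (100 μl, in SSV or dilute HCl) from day one after infection, three-day modified Peters suppressive schedule. Giemsa-stained tail blood smears from day 5 through day 28. Inhibition is % parasitemia drop on day 5 versus untreated controls. Cure means no parasitemia through day 28.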

The subject of data set [2] is Plasmodium berghei. The data set is described as follows: Antiplasmodial activity against Plasmodium berghei NK65 infected in Swiss Webster mice (Mus musculus) assessed as average parasitaemia at 100 mg/kg, perorally administered 1 day after infection measured after 7 days post infection. It counts as functional. Conditions: route oral.
The subject of data set [3] is Plasmodium berghei. The data set is described as follows: Antiplasmodial activity against Plasmodium berghei NK65 infected in Swiss Webster mice (Mus musculus) assessed as average parasitaemia at 10 mg/kg, perorally administered 1 day after infection for 3 days measured after 28 days post infection. Type of data set: functional. Conditions: route oral. An outline of the steps:
(§1)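 Male Swiss Webster mice (18-20 g, ≥5/group) inoculated i.p. with 2×10^7 P. berghei NK-65 parasitized RBC; oral dosing (100 μl, SSV or dilute HCl vehicle) once daily for 3 days from day 1; Giemsa-stained tail blood smears days 5–28; inhibition is % decrease versus untreated controls on day 5.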

Data set [4] relates to Mus musculus. The data set is described as follows: Toxicity in Plasmodium berghei NK65 infected Swiss Webster mice (Mus musculus) at 10 mg/kg, intraperitoneally for 3 days administered 1 day after infection measured after 5 days post infection. Type of data set: organism-based. More on the design: dose 10 mg/kg, route intraperitoneal. To be noted: in vivo, ip, 120 h.
Data set [5] relates to Plasmodium berghei. The data set is described as follows: Antiplasmodial activity against Plasmodium berghei NK65 infected in Swiss Webster mice (Mus musculus) assessed as inhibition of parasitaemia at 10 mg/kg, perorally administered 1 day after infection for 3 days measured after 5 days post infection. Type of data set: functional. Conditions: route oral. The method in brief: as §1

The subject of data set [6] is Plasmodium berghei. The data set is described as follows: Antiplasmodial activity against Plasmodium berghei NK65 infected in Swiss Webster mice (Mus musculus) at 3.3 mg/kg, po. Type of data set: functional. The method in brief:
(§2)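 Male Swiss Webster mice (18-20 g), at least 5 per group, inoculated i.p. with 2×10^7 P. berghei NK-65-parasitized red cells from a donor mouse. Oral dosing (100 μl, in SSV or 0.01 M HCl dilutions) from day one post-infection on a 3-day schedule (modified Peters test). Giemsa-stained tail-blood smears read from day 5 to day 28. Cure means no parasitemia through day 28.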

For data set [7], the system named is Plasmodium berghei. The data set is described as follows: Antiplasmodial activity against Plasmodium berghei NK65 infected in Swiss Webster mice (Mus musculus) assessed as average parasitaemia at 100 mg/kg, perorally administered 1 day after infection measured after 5 days post infection. Type of data set: functional. Conditions: route oral. The method in brief:
(§3)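 Male Swiss Webster mice (18-20 g, ≥5/group) inoculated i.p. with 2×10^7 P. berghei NK-65 parasitized RBC, given a single oral dose (100 μl, SSV or dilute HCl vehicle); parasitemia by Giemsa-stained tail blood smears days 5–28; activity as % decrease versus untreated controls on day 5.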

Data set [8] has as its system Plasmodium berghei. The data set is described as follows: Antiplasmodial activity against Plasmodium berghei NK65 infected in Swiss Webster mice (Mus musculus) assessed as average parasitaemia at 10 mg/kg, perorally administered 1 day after infection for 3 days measured after 14 days post infection. It counts as functional. Conditions: route oral.
The subject of data set [9] is Plasmodium berghei. The data set is described as follows: Antiplasmodial activity against Plasmodium berghei NK65 infected in Swiss Webster mice (Mus musculus) assessed as parasitaemia cure at 50 mg/kg, perorally administered 1 day after infection measured after 28 days post infection. Type of data set: functional. Conditions: route oral. An outline of the steps:
(§4)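 P. berghei NK-65 infection in male Swiss Webster mice (18-20 g; 2×10^7 parasitized erythrocytes i.p.; ≥5 per group). A single oral dose of 100 μl, diluted in SSV or 0.01 M HCl, then observation for toxicity signs and body weight. Parasitemia read from Giemsa-stained tail smears from day 5 through day 28. Mice free of parasitemia through day 28 counted as cured.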

Data set [10] has as its system Mus musculus. The data set is described as follows: Toxicity in Plasmodium berghei NK65 infected Swiss Webster mice (Mus musculus) assessed as weight loss at 200 mg/kg, perorally. Type of data set: organism-based. Conditions: in vivo, po. More on the design: dose 200 mg/kg, route oral. The method in brief:
as §4

The test system of data set [11] is Plasmodium berghei. The data set is described as follows: Antiplasmodial activity against Plasmodium berghei NK65 infected in Swiss Webster mice (Mus musculus) assessed as average parasitaemia at 1.1 mg/kg, perorally administered 1 day after infection for 3 days measured after 21 days post infection. To be noted: route oral. It counts as functional.
Data set [12] deals with Plasmodium berghei. The data set is described as follows: Antiplasmodial activity against Plasmodium berghei NK65 infected in Swiss Webster mice (Mus musculus) assessed as average parasitaemia at 200 mg/kg, perorally administered 1 day after infection measured after 21 days post infection. It counts as functional. Conditions: Plasmodium berghei, NK65, route oral. An outline of the steps:
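Male Swiss Webster mice (18-20 g), at least 5 per group, were inoculated ip with 2×10^7 P. berghei NK-65-parasitized red cells from a donor mouse and given a single oral dose (100 μl). Stock was made in SSV or 0.1 M HCl and diluted in SSV or 0.01 M HCl. Parasitemia was read from Giemsa-stained tail blood smears from day 5 to day 28. Cure meant no parasitemia through day 28.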

In data set [13] the test system is Plasmodium berghei. The data set is described as follows: Antiplasmodial activity against Plasmodium berghei NK65 infected in Swiss Webster mice (Mus musculus) assessed as inhibition of parasitaemia at 3.3 mg/kg, perorally administered 1 day after infection for 3 days measured after 5 days post infection. It counts as functional. Conditions: route oral. An outline of the steps: as §1

In data set [14] the test system is HeLa. The data set is described as follows: Cytotoxicity against human HeLa cells after 48 hrs by trypan blue exclusion assay. It counts as functional.
Data set [15] deals with HeLa. The data set is described as follows: Cell cycle arrest in human HeLa cells assessed as decrease in G2/M phase accumulation at 5 uM after 24 hrs by FACS analysis. Type of data set: functional. On the set-up: scale not given: the % may be the effect or the level left.
In data set [16] the test system is Plasmodium berghei. The data set is described as follows: Antiplasmodial activity against Plasmodium berghei infected in mice (Mus musculus) at 10 mg/kg, perorally administered 1 day post infection for 3 days. It counts as functional. To be noted: route oral.
Data set [17] deals with Plasmodium berghei. The data set is described as follows: Antiplasmodial activity against Plasmodium berghei NK65 infected in Swiss Webster mice (Mus musculus) assessed as average parasitaemia at 10 mg/kg, perorally administered 1 day after infection for 3 days measured after 7 days post infection. It counts as functional. Conditions: route oral.
The species named for data set [18] is Mus musculus. The data set is described as follows: Toxicity in Plasmodium berghei NK65 infected Swiss Webster mice (Mus musculus) assessed as weight loss until day 5 of post infection. It counts as organism-based. Conditions: in vivo.
A short description of data set [19]: Antineuroinflammatory activity in LPS-stimulated rat neonatal microglia assessed as inhibition of PMA-induced TXB2 production preincubated 15 mins prior to PMA challenge measured after 70 mins. Type of data set: functional, cell-based.
Data set [20] can be described thus: Antineuroinflammatory activity in LPS-stimulated rat neonatal microglia assessed as drug level causing 50% PMA-induced LDH release preincubated 15 mins prior to PMA challenge measured after 70 mins. It counts as functional. An outline of the steps:
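Neonatal rat microglia (2 × 10^5/well) primed with E. coli LPS 0.3 ng/mL for 17 h at 35.9 °C, washed with HBSS, given compound (0.01–10 μM) or DMSO 15 min, then PMA 1 μM; LDH read spectrophotometrically after 70 min; LDH50 relative to Triton X-100 (0.1%) release; duplicates.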
In general terms: Release of lactate dehydrogenase indicates damage to the cell membrane.

For data set [21], the system named is Plasmodium berghei. The data set is described as follows: Antiplasmodial activity against Plasmodium berghei NK65 infected in Swiss Webster mice (Mus musculus) assessed as inhibition of parasitaemia at 50 mg/kg, perorally administered 1 day after infection measured after 5 days post infection. It counts as functional. To be noted: route oral. An outline of the steps:
as §3

Data set [22] concerns HeLa. The data set is described as follows: Cell cycle arrest in human HeLa cells assessed as increase in S phase accumulation at 10 uM after 24 hrs by FACS analysis. Type of data set: functional. A general note: In flow cytometry, cells or beads pass a laser one at a time.
The subject of data set [23] is HeLa. The data set is described as follows: Cell cycle arrest in human HeLa cells assessed as increase in G0/G1 phase accumulation at 20 uM after 24 hrs by FACS analysis. It counts as functional.
Data set [24] concerns Plasmodium berghei. The data set is described as follows: Antiplasmodial activity against Plasmodium berghei NK65 infected in Swiss Webster mice (Mus musculus) assessed as parasitaemia cure at 1.1 mg/kg, perorally administered 1 day after infection for 3 days measured after 28 days post infection. It counts as functional. Conditions: route oral. The method in brief: as §2

For the compound `O[C@]12C=C(c3nccc4c3[nH]c3ccccc34)[C@@H]3CCN(CCCC/C=C\CC1)C[C@@]31C[C@@H]3/C=C\CCCCN3[C@H]12` [MANZAMINE A], the inhibition in vivo (as a rule, the percentage by which the read-out fell short of the control) at 1.1 mg/kg in the data set on Plasmodium berghei [1] amounted to 26.5%; in the data set on Plasmodium berghei [11] it was 39.6%; in the data set with Plasmodium berghei [24] it was 0%. For the same compound, the inhibition in vivo at 100 mg/kg with Plasmodium berghei [2] and with Plasmodium berghei [7] was 0% throughout. The inhibition in vivo at 10 mg/kg in the data set with Plasmodium berghei [3] turned out to be 3.3%; in the data set with Plasmodium berghei [5], 98%; in the data set on Plasmodium berghei [8] it was 0.9%; in the data set with Plasmodium berghei [17], 0.2%. Also, the Activity entry is “Toxic” in the data set with Mus musculus [4]; “Toxic” in the data set with Mus musculus [10]; 2 µg/mL in the data set on HeLa [14]; 14.3% in the data set on HeLa [15]; 14.3 days in the data set on Plasmodium berghei [16]; “Toxic” in the data set filed under Mus musculus [18]. Besides, the Activity in [20] is more than 10 µM; in the data set with HeLa [22] it was 59.1%; with HeLa [23], 67.2%. Moreover, the inhibition in vivo at 3.3 mg/kg in the data set with Plasmodium berghei [6] was more than 30%; in the data set on Plasmodium berghei [13], 88%. Besides, the inhibition in vivo at 50 mg/kg in the data set with Plasmodium berghei [9] is 60%; in the data set on Plasmodium berghei [21] it was 100%. Besides, in the data set on Plasmodium berghei [12], the inhibition in vivo at 200 mg/kg amounted to 0%. Further, in [19], the IC50 (usually the concentration at which inhibition is half-maximal) is less than 0.1 µM.
